Here are results for 3 compounds from ChEMBL document CHEMBL1250448, “Inhibitor hijacking of Akt activation” (Nat Chem Biol, 2009).

In test [1] the target is T1, Testis-specific serine/threonine-protein kinase 1 (Homo sapiens) (UniProt Q9BXA7).
T1 sequence (whole entry): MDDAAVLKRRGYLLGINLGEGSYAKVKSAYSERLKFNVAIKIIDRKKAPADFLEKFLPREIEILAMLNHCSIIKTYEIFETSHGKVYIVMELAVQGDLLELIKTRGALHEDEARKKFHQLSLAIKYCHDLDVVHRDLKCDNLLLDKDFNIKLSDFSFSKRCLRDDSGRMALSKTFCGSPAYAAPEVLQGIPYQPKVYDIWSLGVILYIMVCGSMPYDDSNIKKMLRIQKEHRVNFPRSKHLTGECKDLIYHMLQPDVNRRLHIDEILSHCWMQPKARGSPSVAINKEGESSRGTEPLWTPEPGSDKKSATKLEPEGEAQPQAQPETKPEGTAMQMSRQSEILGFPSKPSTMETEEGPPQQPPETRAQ
Put plainly: Inhibition of STK22D at 1 uM in presence of 10 uM ATP by Select Screen kinase assay relative to untreated control. A digest of the protocol: (§1)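 Commercial SelectScreen profiling panel of 220 purified kinases. Each kinase was tested at a single inhibitor concentration of 1 μM, and activity was expressed as percent inhibition.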

For test [2], the target named is Casein kinase I isoform gamma-2 (Homo sapiens) (UniProt P78368). Put plainly: Inhibition of CSNK1G2 at 1 uM in presence of 10 uM ATP by Select Screen kinase assay relative to untreated control. A digest of the protocol:
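Single-point screen at 1 μM against a panel of 220 purified kinases, run by Invitrogen staff as a SelectScreen profiling service. Read-out is percent inhibition of kinase activity.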

Test [3] deals with Protein kinase C gamma type (Homo sapiens) (UniProt P05129). Put plainly: Inhibition of PKCG at 1 uM in presence of 10 uM ATP by Select Screen kinase assay relative to untreated control. Put shortly:
as §1

The target of test [4] is T2, Phosphorylase b kinase gamma catalytic chain, liver/testis isoform (Homo sapiens) (UniProt P15735).
T2 sequence (whole entry): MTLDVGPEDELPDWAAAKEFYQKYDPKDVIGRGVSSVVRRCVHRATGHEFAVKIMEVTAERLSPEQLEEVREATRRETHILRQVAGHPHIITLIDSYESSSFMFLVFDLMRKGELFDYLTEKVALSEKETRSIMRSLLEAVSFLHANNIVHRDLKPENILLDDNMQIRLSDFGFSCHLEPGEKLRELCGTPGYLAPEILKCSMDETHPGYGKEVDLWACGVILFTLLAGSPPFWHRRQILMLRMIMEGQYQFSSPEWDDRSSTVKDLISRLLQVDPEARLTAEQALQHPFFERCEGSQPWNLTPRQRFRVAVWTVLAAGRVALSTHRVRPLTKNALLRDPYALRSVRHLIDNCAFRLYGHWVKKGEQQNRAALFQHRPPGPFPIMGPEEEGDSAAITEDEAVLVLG
Put plainly: Inhibition of PHKG2 at 1 uM in presence of 10 uM ATP by Select Screen kinase assay relative to untreated control. Put shortly:
as §1

Test [5] concerns the target Macrophage-stimulating protein receptor (Homo sapiens) (UniProt Q04912). Put plainly: Inhibition of MST1R at 1 uM in presence of 10 uM ATP by Select Screen kinase assay relative to untreated control. Put shortly:
(§2)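 Single-concentration profiling at 1 μM against a panel of 220 purified kinases, run as an outsourced SelectScreen kinase profiling service. Activity is expressed as percent inhibition.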

Test [6] has as its target T3, Tyrosine-protein kinase ZAP-70 (Homo sapiens) (UniProt P43403).
T3 sequence (whole entry): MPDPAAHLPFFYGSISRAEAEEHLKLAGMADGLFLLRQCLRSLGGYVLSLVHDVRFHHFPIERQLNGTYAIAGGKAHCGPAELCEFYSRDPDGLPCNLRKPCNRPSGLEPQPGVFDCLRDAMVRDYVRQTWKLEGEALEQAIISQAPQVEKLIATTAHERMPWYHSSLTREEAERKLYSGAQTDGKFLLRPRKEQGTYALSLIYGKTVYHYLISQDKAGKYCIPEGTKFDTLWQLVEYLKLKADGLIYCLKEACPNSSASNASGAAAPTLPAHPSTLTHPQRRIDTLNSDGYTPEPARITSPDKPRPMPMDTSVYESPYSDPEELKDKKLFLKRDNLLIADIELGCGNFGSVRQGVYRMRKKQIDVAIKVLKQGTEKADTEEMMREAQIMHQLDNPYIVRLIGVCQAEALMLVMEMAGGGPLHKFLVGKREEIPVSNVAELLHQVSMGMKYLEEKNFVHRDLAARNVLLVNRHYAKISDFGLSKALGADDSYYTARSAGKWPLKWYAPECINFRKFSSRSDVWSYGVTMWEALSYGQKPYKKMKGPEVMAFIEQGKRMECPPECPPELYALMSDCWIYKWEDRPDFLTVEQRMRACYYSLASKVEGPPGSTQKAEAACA
Kind of test: Inhibition of ZAP70 at 1 uM in presence of 10 uM ATP by Select Screen kinase assay relative to untreated control. A digest of the protocol: as §1

Test [7] addresses T4, Megakaryocyte-associated tyrosine-protein kinase (Homo sapiens) (UniProt P42679).
T4 sequence (whole entry): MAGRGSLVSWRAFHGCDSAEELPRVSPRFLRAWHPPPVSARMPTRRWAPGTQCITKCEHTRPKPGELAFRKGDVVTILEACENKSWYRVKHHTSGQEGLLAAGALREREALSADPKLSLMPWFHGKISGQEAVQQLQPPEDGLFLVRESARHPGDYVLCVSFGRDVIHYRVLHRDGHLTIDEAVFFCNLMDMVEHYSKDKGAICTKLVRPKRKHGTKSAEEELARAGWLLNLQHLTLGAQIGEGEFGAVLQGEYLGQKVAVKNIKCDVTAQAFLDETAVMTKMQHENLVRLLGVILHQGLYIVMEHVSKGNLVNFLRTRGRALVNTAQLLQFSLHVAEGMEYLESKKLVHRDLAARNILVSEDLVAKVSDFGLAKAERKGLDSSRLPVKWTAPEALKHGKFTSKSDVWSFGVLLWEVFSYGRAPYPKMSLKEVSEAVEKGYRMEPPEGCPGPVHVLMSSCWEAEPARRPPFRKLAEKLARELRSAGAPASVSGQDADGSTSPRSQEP
Kind of test: Inhibition of MATK at 1 uM in presence of 10 uM ATP by Select Screen kinase assay relative to untreated control. A digest of the protocol: as §2

Chain of Casein kinase I isoform gamma-2 (Homo sapiens) (P78368 whole entry, looked up, canonical isoform): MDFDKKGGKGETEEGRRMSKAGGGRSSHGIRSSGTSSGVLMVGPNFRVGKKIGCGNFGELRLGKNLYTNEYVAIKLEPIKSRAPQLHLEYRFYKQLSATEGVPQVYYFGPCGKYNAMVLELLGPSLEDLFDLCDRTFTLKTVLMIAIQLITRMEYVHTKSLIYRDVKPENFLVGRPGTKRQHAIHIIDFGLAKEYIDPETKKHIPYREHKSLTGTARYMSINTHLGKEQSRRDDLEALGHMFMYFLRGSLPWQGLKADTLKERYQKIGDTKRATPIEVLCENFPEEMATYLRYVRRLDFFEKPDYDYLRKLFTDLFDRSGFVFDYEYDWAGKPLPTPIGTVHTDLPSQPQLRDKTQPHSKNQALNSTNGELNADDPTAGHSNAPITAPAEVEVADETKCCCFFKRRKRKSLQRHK
Chain of Macrophage-stimulating protein receptor (Homo sapiens) (Q04912 25-304 limits assumed): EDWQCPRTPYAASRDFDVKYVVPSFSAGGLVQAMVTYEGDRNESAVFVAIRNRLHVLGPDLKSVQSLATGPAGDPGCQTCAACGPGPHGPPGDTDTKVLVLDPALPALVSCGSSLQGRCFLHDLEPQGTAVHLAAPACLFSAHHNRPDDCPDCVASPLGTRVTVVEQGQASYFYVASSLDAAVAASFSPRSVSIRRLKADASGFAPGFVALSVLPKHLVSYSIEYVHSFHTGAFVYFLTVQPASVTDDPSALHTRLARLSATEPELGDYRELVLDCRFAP
Chain of Macrophage-stimulating protein receptor (Homo sapiens) (Q04912 310-1400 limits assumed): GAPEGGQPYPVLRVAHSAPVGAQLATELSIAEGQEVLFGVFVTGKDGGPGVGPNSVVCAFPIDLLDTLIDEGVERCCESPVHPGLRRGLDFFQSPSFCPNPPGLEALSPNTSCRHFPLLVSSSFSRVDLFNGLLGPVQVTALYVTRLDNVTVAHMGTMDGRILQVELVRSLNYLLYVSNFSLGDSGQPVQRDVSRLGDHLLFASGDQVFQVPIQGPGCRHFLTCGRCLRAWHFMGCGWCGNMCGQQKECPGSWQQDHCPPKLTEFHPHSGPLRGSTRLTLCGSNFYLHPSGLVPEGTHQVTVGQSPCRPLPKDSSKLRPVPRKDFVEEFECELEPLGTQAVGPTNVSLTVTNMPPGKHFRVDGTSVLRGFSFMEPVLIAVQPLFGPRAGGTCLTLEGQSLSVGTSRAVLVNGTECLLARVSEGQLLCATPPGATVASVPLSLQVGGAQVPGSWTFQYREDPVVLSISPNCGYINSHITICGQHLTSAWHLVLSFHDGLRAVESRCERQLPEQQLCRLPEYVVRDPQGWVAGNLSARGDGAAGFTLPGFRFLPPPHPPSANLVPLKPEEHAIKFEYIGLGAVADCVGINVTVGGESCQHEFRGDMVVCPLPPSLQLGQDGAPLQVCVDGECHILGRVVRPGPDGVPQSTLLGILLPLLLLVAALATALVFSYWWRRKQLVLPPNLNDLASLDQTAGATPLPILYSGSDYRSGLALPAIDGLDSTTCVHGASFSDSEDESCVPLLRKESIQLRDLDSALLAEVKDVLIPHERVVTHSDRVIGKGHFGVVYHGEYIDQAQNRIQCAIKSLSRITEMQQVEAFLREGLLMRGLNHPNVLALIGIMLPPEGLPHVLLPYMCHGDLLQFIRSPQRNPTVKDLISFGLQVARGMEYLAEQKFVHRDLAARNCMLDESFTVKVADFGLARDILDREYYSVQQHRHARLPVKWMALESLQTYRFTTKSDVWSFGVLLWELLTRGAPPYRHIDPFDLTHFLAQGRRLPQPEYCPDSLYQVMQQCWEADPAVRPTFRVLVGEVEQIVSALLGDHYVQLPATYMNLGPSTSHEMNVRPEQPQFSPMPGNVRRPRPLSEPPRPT

In the case of `COc1ccccc1N1CCN(c2ncnc3[nH]nc(Br)c23)CC1`, the inhibition was 21% in test [1]; 12% in test [2]; 28% in test [3]; 4% in test [4]; -4% in test [5]; 4% in test [6]. Moreover, the inhibition in test [7] is -1%.
Regarding `O=C(NCCCNc1nc(Nc2cccc(NC(=O)N3CCCC3)c2)ncc1I)c1cccs1`, the inhibition in test [1] turned out to be 69%; in test [2] it was 15%; in test [3] it was 58%; in test [4], 28%; in test [5], 17%; in test [6] it was 24%. Besides, the inhibition in test [7] came to 3%.
In the case of `Cc1n[nH]c2ccc(-c3cncc(OC[C@@H](N)Cc4c[nH]c5ccccc45)c3)cc12`, the inhibition in test [1] stood at 71%; in test [2], 81%; in test [3] it was 108%; in test [4] it was 11%; in test [5], 10%; in test [6], 11%. The inhibition in test [7] is -10%.

The term inhibition denotes the change of the read-out against control, counted positive when it falls.
